One assay has as its target T1, Serine protease 1 (Bos taurus, UniProt P00760).
T1 sequence (P00760 whole entry): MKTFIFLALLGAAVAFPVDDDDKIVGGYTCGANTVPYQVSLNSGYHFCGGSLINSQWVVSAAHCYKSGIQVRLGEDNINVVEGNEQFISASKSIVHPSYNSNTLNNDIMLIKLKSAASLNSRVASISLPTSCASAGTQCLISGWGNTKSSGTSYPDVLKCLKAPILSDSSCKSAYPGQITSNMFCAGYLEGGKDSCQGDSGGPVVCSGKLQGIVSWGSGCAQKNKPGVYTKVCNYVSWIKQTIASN
Kind of assay: Inhibitory activity against bovine pancreatic trypsin. An outline of the steps: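 Bovine trypsin at 1 nM final, with buffer 0.05 M Tris, 0.15 M NaCl, 0.1% PEG-8000, 0.02 M CaCl2, pH 7.5, room temperature. 30 min compound preincubation, then S-2765 at 250 μM final. 405 nm read continuously for 5 min. IC50 from initial rates; apparent Ki by Cheng-Prusoff, assuming competitive kinetics.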

The target of assay [1] is T2, Prothrombin (Homo sapiens, UniProt P00734). Kind of assay: Inhibition of human thrombin. An outline of the steps:
(§1)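 Preincubated with compound 30 min, then Pefachrome TH at 50 μM final. p-Nitroanilide release followed at 405 nm for 5 min. IC50 from initial velocities; apparent Ki via Cheng-Prusoff, assuming competitive inhibition.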

For another assay, the target named is Coagulation factor X (Homo sapiens, UniProt P00742). Kind of assay: Compound was evaluated for the inhibition of human Coagulation factor Xa.
Sequence of Coagulation factor X (P00742 41-179 limits assumed): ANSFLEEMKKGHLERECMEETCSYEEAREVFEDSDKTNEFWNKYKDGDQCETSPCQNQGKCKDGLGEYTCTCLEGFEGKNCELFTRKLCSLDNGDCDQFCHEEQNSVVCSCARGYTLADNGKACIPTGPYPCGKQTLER
Sequence of Coagulation factor X (P00742 235-488 limits assumed): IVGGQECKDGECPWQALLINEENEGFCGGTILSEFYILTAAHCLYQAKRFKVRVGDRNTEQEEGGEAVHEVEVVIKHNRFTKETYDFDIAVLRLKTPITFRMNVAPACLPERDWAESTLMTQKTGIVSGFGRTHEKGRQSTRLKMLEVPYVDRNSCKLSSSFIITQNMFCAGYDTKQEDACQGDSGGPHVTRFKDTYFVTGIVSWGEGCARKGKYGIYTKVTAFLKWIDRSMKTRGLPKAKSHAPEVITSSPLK
Assay [2] has as its target Tissue-type plasminogen activator (Homo sapiens, UniProt P00750). The assay can be described thus: Compound was evaluated for the inhibition of Tissue type plasminogen activator (tissue plasminogen activator). Summed up:
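tPA, final enzyme 1 nM, in 0.05 M Tris, 0.15 M NaCl, 0.1% (w/v) BSA, pH 7.5. Preincubated 30 min with compound at room temperature, then Pefachrome-tPA at 500 μM final added. Release of p-nitroanilide monitored at 405 nm for 5 min. IC50 taken from initial rates; apparent Ki via Cheng-Prusoff, assuming competitive inhibition.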

A further assay concerns the target Plasminogen (Homo sapiens, UniProt P00747). Kind of assay: Compound was evaluated for the inhibition of plasmin. Summed up: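 Compound preincubated 30 min, then S-2366 at 300 μM final. Continuous 405 nm read over 5 min. Initial velocities gave IC50; apparent Ki from Cheng-Prusoff, assuming competitive mechanism.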
For assay [3], the target named is T3, Vitamin K-dependent protein C (Homo sapiens, UniProt P04070). The assay can be described thus: Compound was evaluated for the inhibition of activated protein C (aPC). An outline of the steps:
(§2)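 Human aPC, final enzyme 1 nM, in 0.05 M Tris, 0.15 M NaCl, 0.1% PEG-8000, 0.02 M CaCl2, pH 7.5. Compound preincubated with enzyme 30 min at room temperature. S-2366 at 500 μM final started the reaction. p-Nitroanilide release read continuously at 405 nm for 5 min, under 10% substrate consumed. IC50 from initial velocities; apparent Ki by Cheng-Prusoff, competitive mechanism assumed.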

Assay [4] concerns the target T2, Prothrombin. The assay can be described thus: Compound was evaluated for the inhibition of thrombin. Summed up:
as §1

The target of assay [5] is T3, Vitamin K-dependent protein C. The assay can be described thus: Compound was evaluated for the inhibition of Activated protein C (aPC). An outline of the steps:
as §2

pKi: −log10 of the molar value. Some results are limits rather than exact numbers.

From ChEMBL document CHEMBL1132151, “Design and structure-activity relationships of potent and selective inhibitors of blood coagulation factor Xa” (J Med Chem, 1999) come the findings set out here.

For orientation: pKi means the negative decadic logarithm of the Ki, by convention in mol/L. Read a high pKi as a low Ki.

Sequence of Tissue-type plasminogen activator (P00750 whole entry): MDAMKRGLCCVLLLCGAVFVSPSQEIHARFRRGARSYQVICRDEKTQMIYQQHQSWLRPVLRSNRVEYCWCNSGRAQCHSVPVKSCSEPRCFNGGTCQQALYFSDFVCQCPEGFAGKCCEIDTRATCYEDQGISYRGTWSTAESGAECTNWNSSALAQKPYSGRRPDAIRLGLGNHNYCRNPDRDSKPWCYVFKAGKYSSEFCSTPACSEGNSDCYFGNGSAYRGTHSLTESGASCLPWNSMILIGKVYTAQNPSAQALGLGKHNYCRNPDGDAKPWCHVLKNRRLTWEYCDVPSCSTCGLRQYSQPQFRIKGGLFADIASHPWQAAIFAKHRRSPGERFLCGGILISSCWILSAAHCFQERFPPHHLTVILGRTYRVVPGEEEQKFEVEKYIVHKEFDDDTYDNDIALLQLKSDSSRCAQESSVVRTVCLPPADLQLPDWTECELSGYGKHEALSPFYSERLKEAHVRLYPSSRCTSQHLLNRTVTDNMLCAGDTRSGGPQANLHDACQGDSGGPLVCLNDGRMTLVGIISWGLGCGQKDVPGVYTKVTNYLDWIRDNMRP
Sequence of Plasminogen (P00747 97-580 limits assumed): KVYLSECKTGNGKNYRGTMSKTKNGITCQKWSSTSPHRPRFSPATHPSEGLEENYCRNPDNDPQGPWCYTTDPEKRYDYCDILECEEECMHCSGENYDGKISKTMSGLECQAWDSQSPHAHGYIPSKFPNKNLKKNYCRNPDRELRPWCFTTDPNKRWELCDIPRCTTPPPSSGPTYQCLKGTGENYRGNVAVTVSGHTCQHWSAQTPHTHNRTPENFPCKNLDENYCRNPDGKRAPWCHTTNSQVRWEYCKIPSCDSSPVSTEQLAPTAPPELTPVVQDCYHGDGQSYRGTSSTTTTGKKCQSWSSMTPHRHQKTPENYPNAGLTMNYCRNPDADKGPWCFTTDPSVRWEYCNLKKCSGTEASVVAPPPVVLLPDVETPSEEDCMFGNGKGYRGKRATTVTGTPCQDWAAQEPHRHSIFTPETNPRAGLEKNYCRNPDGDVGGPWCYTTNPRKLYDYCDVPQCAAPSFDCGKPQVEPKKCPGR
Sequence of Plasminogen (P00747 581-810 limits assumed): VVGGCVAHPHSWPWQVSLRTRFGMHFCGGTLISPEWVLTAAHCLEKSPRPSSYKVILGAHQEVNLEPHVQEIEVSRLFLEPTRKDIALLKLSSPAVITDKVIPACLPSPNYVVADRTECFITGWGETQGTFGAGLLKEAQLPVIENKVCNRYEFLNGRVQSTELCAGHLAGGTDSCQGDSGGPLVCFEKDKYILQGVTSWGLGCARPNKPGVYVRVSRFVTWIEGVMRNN
T3 sequence (P04070 43-197 limits assumed): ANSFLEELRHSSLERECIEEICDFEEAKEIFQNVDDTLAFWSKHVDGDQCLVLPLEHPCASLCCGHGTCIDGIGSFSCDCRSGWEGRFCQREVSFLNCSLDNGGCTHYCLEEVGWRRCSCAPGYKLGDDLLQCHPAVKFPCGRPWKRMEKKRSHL
T3 sequence (P04070 212-461 limits assumed): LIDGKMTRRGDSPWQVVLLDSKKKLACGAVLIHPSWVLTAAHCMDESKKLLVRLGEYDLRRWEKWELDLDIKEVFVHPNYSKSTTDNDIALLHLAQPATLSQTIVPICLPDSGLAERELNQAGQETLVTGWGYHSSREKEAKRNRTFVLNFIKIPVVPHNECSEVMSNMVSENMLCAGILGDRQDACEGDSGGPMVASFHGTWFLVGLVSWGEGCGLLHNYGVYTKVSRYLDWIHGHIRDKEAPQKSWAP

For `COc1ccc2ccc(S(=O)(=O)N[C@H]3CCN(Cc4csc(C(=N)N)c4)C3=O)cc2c1`, the pKi is 6.30 at Serine protease 1, 5.89 at Prothrombin [1] and 7.96 at Coagulation factor X.
Regarding `COc1ccc2ccc(S(=O)(=O)N[C@H]3CCN(Cc4cccc(C(=N)N)c4)C3=O)cc2c1`, the negative-log Ki (pKi) in assay [2] was below 5.00; on Plasminogen it was 5.33; in assay [3], 5.92.
Turning to `COc1ccc2ccc(S(=O)(=O)N[C@H]3CCN(Cc4cc(C(=N)N)cs4)C3=O)cc2c1`, the pKi on Serine protease 1 was 6.03; at Prothrombin [1], 5.62; at Coagulation factor X it was 7.08.
Turning to `COc1ccc2ccc(S(=O)(=O)N(C)[C@H]3CCN(Cc4csc(C(=N)N)c4)C3=O)cc2c1`, the negative-log Ki (pKi) in assay [2] was 5.07; at Prothrombin [4], 6.00; at Serine protease 1, 6.28; at Plasminogen, 5.36; in assay [3], 5.62.
Consider `COc1ccc2ccc(S(=O)(=O)N[C@H]3CCN(Cc4ccnc(C(=N)N)c4)C3=O)cc2c1`, for which the negative-log Ki (pKi) on Serine protease 1 is 5.55; at Prothrombin [1], 5.69; at Coagulation factor X, 6.96.
As for `N=C(N)c1cccc(CN2CC[C@H](NS(=O)(=O)c3ccc4ccccc4c3)C2=O)c1`, the pKi in assay [2] was below 5.00; on Serine protease 1, 5.54; in assay [5] it was 5.15; on Plasminogen, 5.33; on Prothrombin [1], below 5.40.
